The values below come from PubChem BioAssay.

Activity calls are given as the source filed them. Unless noted, the rule behind the calls is not given here.

The target of assay [1] is Pantothenate synthetase (Mycobacterium tuberculosis (strain ATCC 25618 / H37Rv)) (UniProt P9WIL5). Kind of assay: Recombinant Mtb pantothenate synthetase (PanC) inhibitors, coupled enzyme, confirmatory (AID 375).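 Note: 0% = full reaction with vehicle and 100% = no enzyme background.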 The following applies: coupled enzyme assay; at 10 µM, stronger effect = higher value.
Chain of Pantothenate synthetase (Mycobacterium tuberculosis (strain ATCC 25618 / H37Rv)) (P9WIL5 whole entry, looked up): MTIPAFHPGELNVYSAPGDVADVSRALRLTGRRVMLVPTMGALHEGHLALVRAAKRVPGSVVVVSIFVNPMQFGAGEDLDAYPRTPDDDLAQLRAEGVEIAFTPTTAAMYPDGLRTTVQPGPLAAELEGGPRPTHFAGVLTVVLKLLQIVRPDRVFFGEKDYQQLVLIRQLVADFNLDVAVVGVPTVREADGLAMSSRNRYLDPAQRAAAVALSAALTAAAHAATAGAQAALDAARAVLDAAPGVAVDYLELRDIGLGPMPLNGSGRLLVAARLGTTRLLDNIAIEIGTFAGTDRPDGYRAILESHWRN
Assay [2] is described as follows: reducers of endogenous Her2 protein level, primary screen, SKBR3 breast tumor cells, AlphaScreen, ATP viability (AID 461;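 active = Her2 level under about 52% in both replicate screens, with viability over 70% of control, limit read from the data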;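 for Her2 level: lower value means less Her2 protein in the cells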;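 for viability: percent of carrier control wells set as 100% viability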). As to conditions: 18-24 h, measured here: SKBR3 viability, ATP luminescence, at 10 µM. Background: In Alpha technology, singlet oxygen from a donor bead excites a nearby acceptor bead.
The target in assay [3] is Receptor tyrosine-protein kinase erbB-2 (Homo sapiens) (UniProt P04626). Described as above. As to conditions: 18-24 h, at 10 µM, stronger effect = lower value.
Chain of Receptor tyrosine-protein kinase erbB-2 (Homo sapiens) (P04626 whole entry, looked up): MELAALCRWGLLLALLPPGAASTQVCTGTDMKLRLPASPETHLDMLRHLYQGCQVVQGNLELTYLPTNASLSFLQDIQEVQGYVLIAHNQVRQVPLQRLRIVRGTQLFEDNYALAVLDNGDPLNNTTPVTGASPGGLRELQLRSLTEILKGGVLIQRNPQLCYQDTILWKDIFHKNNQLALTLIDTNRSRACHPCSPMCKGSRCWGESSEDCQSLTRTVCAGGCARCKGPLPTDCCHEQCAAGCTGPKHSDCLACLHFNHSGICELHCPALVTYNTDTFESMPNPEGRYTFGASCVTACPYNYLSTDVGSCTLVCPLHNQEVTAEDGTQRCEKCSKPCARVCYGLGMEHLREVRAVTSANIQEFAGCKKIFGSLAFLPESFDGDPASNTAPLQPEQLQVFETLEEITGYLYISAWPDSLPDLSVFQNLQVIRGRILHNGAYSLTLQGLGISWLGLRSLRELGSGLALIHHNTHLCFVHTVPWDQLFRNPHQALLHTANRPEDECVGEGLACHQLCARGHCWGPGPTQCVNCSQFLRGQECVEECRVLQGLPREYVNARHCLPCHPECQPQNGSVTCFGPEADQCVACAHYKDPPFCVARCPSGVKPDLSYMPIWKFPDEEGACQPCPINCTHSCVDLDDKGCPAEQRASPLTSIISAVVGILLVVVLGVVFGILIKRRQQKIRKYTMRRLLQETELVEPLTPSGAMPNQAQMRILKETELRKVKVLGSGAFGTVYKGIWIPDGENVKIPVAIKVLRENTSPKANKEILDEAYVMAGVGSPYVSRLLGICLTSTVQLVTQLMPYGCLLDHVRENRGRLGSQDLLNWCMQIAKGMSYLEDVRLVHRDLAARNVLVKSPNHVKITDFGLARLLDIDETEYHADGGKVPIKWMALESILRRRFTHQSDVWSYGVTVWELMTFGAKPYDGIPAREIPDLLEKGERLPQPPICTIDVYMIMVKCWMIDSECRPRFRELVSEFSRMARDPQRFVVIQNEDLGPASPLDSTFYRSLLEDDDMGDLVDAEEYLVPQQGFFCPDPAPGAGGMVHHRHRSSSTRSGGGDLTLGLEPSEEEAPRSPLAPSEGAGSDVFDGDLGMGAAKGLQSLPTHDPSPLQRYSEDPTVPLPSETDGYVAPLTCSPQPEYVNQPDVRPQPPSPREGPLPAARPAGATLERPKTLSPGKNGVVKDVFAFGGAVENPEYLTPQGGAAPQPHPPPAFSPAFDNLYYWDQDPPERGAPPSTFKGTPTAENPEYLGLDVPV
The nature of assay [4]: SK-BR-3 cell growth inhibitors, pilot screen, 24 h, human (AID 572;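 active = viability at or below 10% of carrier control in both of two separate runs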;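 note: compound exposure lasted between 18 and 24 h rather than exactly 24 h; 100% = carrier-treated control wells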). As to conditions: SK-BR-3 viability, CellTiter-Glo luminescence, at 10 µM, stronger effect = lower value.
The nature of assay [5]: HUVEC growth inhibition – cell-based, human, primary screen (AID 575;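 active = viability at or below 30% in both replicate assays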;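 note: 100% = median of untreated cell wells with 0.1% DMSO on each plate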). As to conditions: HUVEC proliferation, CellTiter-Glo luminescence, 72 h; at 10 µM; stronger effect = lower value. The method in brief: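 Assay system: Primary human umbilical vein endothelial cells | Quantity: 1250 cells per well | Medium: Supplemented EBM, 2% fetal bovine serum | Detection: CellTiter-Glo luminescence measuring cellular ATP | Read-out: % viability vs DMSO wells | Plate: Collagen-coated 384-well format | Times: 72 h exposure, 37 °C, 5% CO2, 30 min RT equilibration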
(In general: Cellular ATP, detected with luciferase, serves as a proxy for viable cell number.)

The nature of assay [6]: growth inhibitors of H69AR lung tumor, primary screen, human, duplicate replicates (AID 580;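 active = viability at or under a set limit in both replicates, limit being median viability minus 3 SD, cut at about 48% in these data, passing the limit was not always enough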;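 note: 100% = mean luminescence of untreated wells and 0% = no signal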). The following applies: H69AR lung tumor cells viability, ATP luminescence, 72 h; at 10 µM; stronger effect = lower value.
The nature of assay [7]: reversal of MRP1-mediated doxorubicin resistance, pilot screen, H69AR cells, doxorubicin co-treatment (AID 601;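 active = viability loss from added drug above about 55%, and viability with drug at most 40%, in both replicates, limit read from the data, passing the limit was not always enough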). The following applies: CellTiter-Glo, 72 h, at 10 µM; for differential viability (reversal): stronger effect = higher value.
Assay [8] is described as follows: 384-well plate pilot, post-Golgi transport modulator project, inhibition of yeast transport mutant growth (AID 636; in the data active = inhibition above about 31%). The following applies: absorbance 615 nm, about 18 h, stronger effect = higher value.
A short description of assay [9]: growth suppression of yeast trafficking mutant, preliminary HTS, modulators of trafficking downstream of Golgi apparatus project, 1536-format plate, OD 615 nm (AID 637; in the data active = inhibition above about 30%). The following applies: yeast transport mutant growth, absorbance 615 nm, 18 h; stronger effect = higher value.
Setting [10] is: H69AR cells + 2 uM doxorubicin, measured here: viability with 2 uM doxorubicin, stronger effect = lower value.
Where [11] appears, read: H69AR cells, compound alone cytotoxicity.

For `CC1=C(C(=O)OC(C)C)[C@]2(C(=O)N(CC(N)=O)c3ccccc32)C(C#N)=C(N)O1`, the inhibition (as a rule, the relative decrease from the control value, in per cent) is 3% (inactive) in assay [1], -6.8% (inactive) in assay [8] and 19.5% (inactive) in [9]. In addition, the viability – broadly, a read-out of living cells in per cent, often relative to untreated cells – in [2] was 92%; in assay [4], 92% (inactive); in assay [5], 110% (inactive); in assay [6], 113% (inactive); in assay [7] (setting [10]), 97.5%; in assay [7] (setting [11]), 113%. Also, the Her2 level in [3] is 85.5% (inactive). Also, the differential viability (reversal) in assay [7] (H69AR cells + 2 uM doxorubicin) was 15.5% (inactive).

As to `CC12CCCCC1=[N+]([O-])CN2O` (stereo not given), the figures for the inhibition in [1], in assay [8] and in assay [9] were 5% (inactive), -1.33% (inactive) and 8.71% (inactive), respectively. The viability is 102% in assay [2]; 102% (inactive) in assay [4]; 109% (inactive) in assay [5]; 105% (inactive) in assay [6]; 89.4% in [7] (setting [10]); 105% in assay [7] (setting [11]). For the same compound, the Her2 level in [3] is 112% (inactive). For the same compound, the differential viability (reversal) in [7] (H69AR cells + 2 uM doxorubicin) was 15.9% (inactive).

On to `O=C(O)C1(c2ccc(Cl)cc2)CCC1`, for which the inhibition in assay [1] is 0% (inactive); in assay [8] it was -6.13% (inactive); in assay [9], -3.02% (inactive). For the same compound, the viability in assay [2] is 109%; in [4], 109% (inactive); in [5] it was 97.2% (inactive); in assay [6], 91.7% (inactive); in assay [7] (setting [10]) it was 93.6%; in assay [7] (setting [11]) it was 91.7%. In assay [3], the Her2 level was 91.5% (inactive). Further, in [7] (H69AR cells + 2 uM doxorubicin), the differential viability (reversal) is -1.85% (inactive).

In the case of `Cc1oc2ccc(OC(=O)N(C)C)cc2c1C(=O)OC(C)C`, the inhibition in assay [1] was 0% (inactive); in assay [8], -3.24% (inactive); in assay [9] it was 10.2% (inactive). Further, the viability in [2] is 96%; in assay [4], 96% (inactive); in [5], 92.4% (inactive); in [6], 107% (inactive); in assay [7] (setting [10]) it was 95.8%; in assay [7] (setting [11]), 107%. Further, the Her2 level in [3] was 87.5% (inactive). For the same compound, the differential viability (reversal) in assay [7] (H69AR cells + 2 uM doxorubicin) is 11.3% (inactive).

`CC(C)OC(=O)c1c(N)n(CC2CCCO2)c2nc3ccccc3nc12` (stereo not given): the inhibition in assay [1] is 5% (inactive); in assay [8], -1.58% (inactive); in [9] it was -3.17% (inactive). Moreover, the viability in [2] was 86.5%; in assay [4] it was 86.5% (inactive); in [5], 102% (inactive); in assay [6] it was 94.7% (inactive); in assay [7] (setting [10]) it was 89.7%; in [7] (setting [11]) it was 94.7%. Moreover, in [3], the Her2 level was 92.5% (inactive). Besides, the differential viability (reversal) in assay [7] (H69AR cells + 2 uM doxorubicin) was 4.96% (inactive).

As for `C(#CCN1CCOCC1)COCC#Cc1ccccc1`, the results for the inhibition in [1], in assay [8] and in assay [9] were 0% (inactive), -5.41% (inactive) and 1.11% (inactive), respectively. In addition, the viability in assay [2] is 92.5%; in assay [4], 92.5% (inactive); in [5], 91.4% (inactive); in assay [6] it was 101% (inactive); in assay [7] (setting [10]) it was 85.3%; in [7] (setting [11]), 101%. In addition, in assay [3], the Her2 level is 85.5% (inactive). In addition, the differential viability (reversal) in assay [7] (H69AR cells + 2 uM doxorubicin) is 15.2% (inactive).

On to `Nc1ccc(C2(c3ccc(N)cc3)CN3CCC2CC3)cc1`, for which the results for the inhibition in assay [1], in assay [8] and in assay [9] were 0% (inactive), -5.75% (inactive) and 0% (inactive), respectively. Also, the viability in assay [2] is 120%; in [4], 120% (inactive); in assay [5], 85.5% (inactive); in assay [6], 106% (inactive); in [7] (setting [10]) it was 100%; in assay [7] (setting [11]), 106%. For the same compound, the Her2 level in assay [3] was 88% (inactive). The differential viability (reversal) in assay [7] (H69AR cells + 2 uM doxorubicin) was 6.37% (inactive).

Regarding `Cc1cc(N2C(=O)C3CCCN3C2c2cccc(Cl)c2)no1` (stereo not given), the results for the inhibition in assay [1], in [8] and in assay [9] were 4% (inactive), -0.13% (inactive) and -0.97% (inactive), respectively. Further, the viability in [2] is 95%; in assay [4] it was 95% (inactive); in assay [5] it was 89.3% (inactive); in assay [6] it was 109% (inactive); in [7] (setting [10]), 88%; in assay [7] (setting [11]), 109%. The Her2 level in [3] is 96.5% (inactive). For the same compound, in [7] (H69AR cells + 2 uM doxorubicin), the differential viability (reversal) was 21% (inactive).

`CC(C)C(=O)c1cn(Cc2ccccc2C#N)c2ccccc12`: the inhibition was 8% (inactive) in assay [1], -4.53% (inactive) in [8] and 3.97% (inactive) in assay [9]. For the same compound, the viability in assay [2] was 98%; in assay [4], 98% (inactive); in assay [5], 97% (inactive); in assay [6] it was 82.8% (inactive); in assay [7] (setting [10]) it was 90.3%; in assay [7] (setting [11]) it was 82.8%. Moreover, in assay [3], the Her2 level is 100% (inactive). In addition, the differential viability (reversal) in assay [7] (H69AR cells + 2 uM doxorubicin) is -7.5% (inactive).

As for `COC(=O)c1cncn1C(C)c1ccccc1` (stereo not given), the inhibition in [1] is 0% (inactive); in [8], -4.46% (inactive); in [9], -5.25% (inactive). Also, the viability was 88.5% in assay [2]; 88.5% (inactive) in assay [4]; 108% (inactive) in [5]; 95% (inactive) in assay [6]; 88.9% in [7] (setting [10]); 95% in assay [7] (setting [11]). The Her2 level in assay [3] was 80.5% (inactive). The differential viability (reversal) in [7] (H69AR cells + 2 uM doxorubicin) is 6.07% (inactive).

`CCOc1ccc(Br)c(C2(O)CC(C)N(C)CC2C)c1` (stereo not given): the figures for the inhibition in [1], in assay [8] and in assay [9] were 1% (inactive), -6% (inactive) and -1.48% (inactive), respectively. For the same compound, the viability in assay [2] was 80.5%; in assay [4] it was 80.5% (inactive); in [5], 68.2% (inactive); in assay [6], 96.7% (inactive); in assay [7] (setting [10]), 77.1%; in assay [7] (setting [11]) it was 96.7%. For the same compound, in assay [3], the Her2 level was 80.5% (inactive). Besides, in assay [7] (H69AR cells + 2 uM doxorubicin), the differential viability (reversal) was 19.5% (inactive).

Take `CSc1ccc(C(=O)C(C)(C)N2CCOCC2)cc1`: the inhibition in assay [1] was 0% (inactive); in [8] it was -2.76% (inactive); in assay [9] it was 6.56% (inactive). Besides, the viability in assay [2] was 106%; in assay [4], 106% (inactive); in [5], 112% (inactive); in assay [6], 105% (inactive); in [7] (setting [10]), 87.2%; in assay [7] (setting [11]), 105%. In assay [3], the Her2 level was 107% (inactive). For the same compound, in assay [7] (H69AR cells + 2 uM doxorubicin), the differential viability (reversal) was 18.2% (inactive).

Consider `Cn1c(O)c(C=NCc2ccco2)c(=O)n(C)c1=O`, for which the inhibition in assay [1] is 0% (inactive); in assay [8], -4.53% (inactive); in assay [9], 14.7% (inactive). The viability was 106% in [2]; 106% (inactive) in assay [4]; 96.8% (inactive) in [5]; 95.1% (inactive) in assay [6]; 90.1% in assay [7] (setting [10]); 95.1% in assay [7] (setting [11]). The Her2 level in assay [3] is 96% (inactive). In addition, in assay [7] (H69AR cells + 2 uM doxorubicin), the differential viability (reversal) was 5% (inactive).

Take `Nc1ccccc1C(=O)OC1CSC1`: the inhibition in assay [1] was 0% (inactive); in [8], -2.53% (inactive); in assay [9], 1.45% (inactive). Moreover, the viability in assay [2] was 132%; in assay [4], 132% (inactive); in assay [5] it was 105% (inactive); in assay [6] it was 89.2% (inactive); in [7] (setting [10]) it was 88.7%; in assay [7] (setting [11]), 89.2%. Besides, the Her2 level in assay [3] was 110% (inactive). Moreover, in assay [7] (H69AR cells + 2 uM doxorubicin), the differential viability (reversal) is 0.43% (inactive).

In the case of `O=c1[nH]c(=O)n(CCc2ccccc2)c(O)c1C=NCCN1CCNCC1`, the inhibition is 6% (inactive) in assay [1], -1.58% (inactive) in [8] and 5.16% (inactive) in assay [9]. In addition, the viability in assay [2] is 99%; in [4], 99% (inactive); in assay [5] it was 108% (inactive); in assay [6], 93% (inactive); in assay [7] (setting [10]), 91.3%; in assay [7] (setting [11]), 93%. The Her2 level in assay [3] is 91.5% (inactive). Further, in assay [7] (H69AR cells + 2 uM doxorubicin), the differential viability (reversal) is 1.67% (inactive).
